Data taken from ChEMBL document CHEMBL1147350, “Sesquiterpene-derived metabolites from the deep water marine sponge Poecillastra sollasi” (J Nat Prod, 1993).
Converted amounts (≈) assume the structure as drawn.

Columns and labels:
P388 = test: Cytotoxicity against mouse P388 cells by MTT assay; type: functional, cell-based
A549 = test: Cytotoxicity against human A549 cells by MTT assay; type: functional, cell-based
Candida albicans = test: Antifungal activity against Candida albicans ATCC 44506 after 24 hrs by standard microdilution broth technique; type: functional; conditions: ATCC 44506, 24 h
Method in brief: (§1)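 Broth microdilution MIC in 50 μl total volume. C. albicans ATCC 44506 grown in Sabouraud dextrose broth at 37° for 24 h; Cr. neoformans ATCC 32045 in Emmon's modification of Sabouraud dextrose broth at 37° for 48 h. MIC taken as lowest drug concentration giving complete growth inhibition.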

Cryptococcus neoformans = test: Antifungal activity against Cryptococcus neoformans ATCC 32045 after 48 hrs by standard microdilution broth technique; type: functional; conditions: ATCC 32045, 48 h; method in brief: as §1
[1] = Displacement of [125I]angiotensin 2 from angiotensin 2 receptor in rat aorta smooth muscle cell membrane by genesys gamma counting
Method in brief: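 Duplicate tubes: 0.88 nM (final) [125I]angiotensin II, membranes 75–125 μg/ml protein, 3 h at 25°; nonspecific with 1 μM unlabeled angiotensin II. GF/C filtration, gamma counting, nonlinear regression.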

Row | MIC (Candida albicans) [µg/mL] | MIC (Cryptococcus neoformans) [µg/mL] | IC50 [1] [µM] | SMILES | IC50 (P388) [µg/mL] | IC50 (A549) [µg/mL]
1 | 125 (≈ 376 µM) | 31.2 (≈ 93.8 µM) | – | CC1=CCC[C@@H](C)[C@]1(C)CC/C(C)=C/C(=O)N[C@@H]1CCCNC1=O [SOLLASIN B] | 6 (≈ 18 µM) | 17 (≈ 51.1 µM)
2 | 31.2 (≈ 90 µM) | 15.6 (≈ 45 µM) | 63 | CC1=CCC[C@@H](C)[C@]1(C)CC/C(C)=C/C(=O)N[C@@H]1CCCCNC1=O [SOLLASIN C] | 8.4 (≈ 24.2 µM) | 11 (≈ 31.7 µM)
3 | – | – | 42 | COc1cc(/C=C(\C)CC[C@]2(C)C(C)=CCC[C@H]2C)oc(=O)c1 [SOLLASIN D] | 5.5 (≈ 17.4 µM) | 11.3 (≈ 35.7 µM)
4 | 25 (≈ 90.4 µM) | 25 (≈ 90.4 µM) | – | CC1=CC(=O)CC(C)(CC[C@]2(C)C(C)=CCC[C@H]2C)O1 (some centres undefined) [SOLLASIN E] | – | –
